NSD2 HMT inh – inhibitors of human histone methyltransferase NSD2. inhibition, % at 12.5 µM. O96028. hit rate 0.54% among 310,000. NSD2 peptide methylation, AlphaScreen, 120 min; in the data active = inhibition above about 50%
LEDGF integ inh – blocks HIV-1 LEDGF/p75-dependent DNA integration | inhibition, % at 3.7 µM | AID 743269 | hit rate 0.64% among 370,000 | TR-FRET IN-LEDGF/p75 DNA integration, Eu/Cy5;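 active = inhibition above the screen-wide mean plus 3 SD, cut at about 13% in these data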;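 also: signal is the Cy5 over europium emission ratio at 671 and 618 nm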
MBD2 inh – blocks human MBD2 binding to methylated DNA; Q9UBB5; hit rate 0.31% among 370,000; AID 686964; TR-FRET, MBD2 binding to methylated oligonucleotide; inhibition, % at 4.4 µM; in the data active = inhibition above about 13%
Target sequence (Q9UBB5 whole entry, looked up): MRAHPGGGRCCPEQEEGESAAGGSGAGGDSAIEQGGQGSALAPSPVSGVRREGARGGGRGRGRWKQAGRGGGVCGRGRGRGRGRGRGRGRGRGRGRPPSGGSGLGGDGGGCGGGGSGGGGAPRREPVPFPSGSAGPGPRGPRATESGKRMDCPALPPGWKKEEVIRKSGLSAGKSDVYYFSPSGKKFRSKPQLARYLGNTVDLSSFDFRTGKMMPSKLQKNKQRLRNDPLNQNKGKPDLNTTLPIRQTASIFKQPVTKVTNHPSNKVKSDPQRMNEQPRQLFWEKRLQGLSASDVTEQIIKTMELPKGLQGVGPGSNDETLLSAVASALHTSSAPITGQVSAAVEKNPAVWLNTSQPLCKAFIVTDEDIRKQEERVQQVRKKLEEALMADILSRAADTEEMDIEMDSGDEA
UHRF1 MBD2 ctr – UHRF1 methyl-DNA binding inhibition. Q96T88. UHRF1 binding to methylated oligo, TR-FRET. inhibition, % at 4.4 µM. hit rate 0.75% among 370,000. AID 687016; in the data active = inhibition above about 21%;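 also: UHRF1 SRA domain binding a hemimethylated CpG hairpin DNA probe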
CASP6 VEID inh – blocks human caspase-6 cleavage activity | purified caspase-6, Z-VEID-R110 cleavage fluorescence | inhibition, % at 12.5 µM | hit rate 0.53% among 350,000 | P55212;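 active = mean inhibition across replicates at least about 35%, with every replicate also reaching that limit, limit read from the data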
Target sequence (P55212 24-179 limits assumed): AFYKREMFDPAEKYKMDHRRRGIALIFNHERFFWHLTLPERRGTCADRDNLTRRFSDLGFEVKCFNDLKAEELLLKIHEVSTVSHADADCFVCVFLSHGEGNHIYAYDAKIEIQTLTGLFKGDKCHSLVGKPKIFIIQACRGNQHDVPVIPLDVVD
Target sequence (P55212 194-293 limits assumed): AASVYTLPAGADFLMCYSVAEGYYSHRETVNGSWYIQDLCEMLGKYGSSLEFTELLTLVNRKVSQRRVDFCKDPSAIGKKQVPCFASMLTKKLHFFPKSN
TDP2 inh – TDP2 (human) inhibition, absorbance primary screen. O95551. recombinant TDP2, T5PNP hydrolysis, p-nitrophenol absorbance 415 nm. inhibition, % at 12.8 µM. hit rate 0.34% among 370,000;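 active = inhibition above the mean of all tested compounds plus 3 SD, set per campaign, cut at about 25% in these data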
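test system = human TDP2 enzyme | input = TDP2 enzyme at 120 nM final | medium = 50 mM Tris-HCl pH 7.5 with Mg2+, KCl, DTT, BSA | also added = T5PNP substrate, 5 mM | times = 2 h at 37 °C | technique = epi absorbance | benchmarks = high control without enzyme, low control DMSO plus TDP2 | replication = each compound tested once, singlicate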
IN multimer act – activates HIV-1 integrase multimerization in LEDGF counter-screen; shares compounds with LEDGF integ inh; TR-FRET HIV-1 integrase multimerization, biochemical; activation, % at 7.7 µM; hit rate 17% among 2,000; AID 1053131; in the data active = activation above about 8.9%
TRFRET interf – optically interferes with TR-FRET readout in LEDGF counter-screen; AID 1053135; shares compounds with LEDGF integ inh; inhibition, % at 7.7 µM; TR-FRET optical interference counterscreen, HIV-1 IN multimerization; 2,000 tested, under 10 active;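 active = inhibition above the mean over all tested compounds plus 3 SD, which no compound reached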
LEDGF integ conf – LEDGF/p75-dependent HIV-1 integration inhibition, confirmation; hit rate 36% among 2,000; inhibition, % at 3.7 µM; TR-FRET LEDGF/p75-dependent HIV-1 integration, biochemical; shares compounds with LEDGF integ inh; in the data active = inhibition above about 14%
Large screens that a line does not name were inactive (follow-up assays come after a bar, where shown). Sampled rows, rich in hits. Any-hit rate of the full collection: about 1.8%.

CO[C@H]1CN(C)C(=O)c2ccc(NC(=O)NC(C)C)cc2OC[C@@H](C)N(C(=O)CC2CC2)C[C@H]1C	none (no result: NSD2 HMT inh, LEDGF integ inh, MBD2 inh, UHRF1 MBD2 ctr, TDP2 inh)
Cc1ccn(CCC(=O)N2CCCC(N3CCN(c4ccccc4C)CC3)C2)n1 (stereo not drawn)	LEDGF integ inh 58 | IN multimer act inactive | TRFRET interf inactive | LEDGF integ conf inactive
CCOc1nc2c(c(C)nn2-c2ccccc2)c(C)c1CCC(=O)N1CCN(c2ccccn2)CC1	none (no result: LEDGF integ inh, MBD2 inh, UHRF1 MBD2 ctr, CASP6 VEID inh, TDP2 inh)
CCOC(=O)c1c(N)sc(=S)c2c1CCC2	LEDGF integ inh 34 (no result: CASP6 VEID inh) | IN multimer act inactive | TRFRET interf inactive | LEDGF integ conf 32
Cc1cnc(C)c(N(C)NC(=S)Nc2ccccc2)n1	LEDGF integ inh 16 | IN multimer act inactive | TRFRET interf inactive | LEDGF integ conf inactive
Cc1ccc(N2C(=O)[C@@H]3[C@H](C2=O)[C@H]2C=C(C(=O)c4ccccc4)C=CN2[C@@H]3C(=O)c2ccc(Cl)cc2)cc1	none
Cc1ccc(N2C(=O)[C@@H]3[C@H](C2=O)C2c4ccccc4C=CN2[C@@H]3C(=O)c2ccco2)cc1 (stereo partly drawn)	LEDGF integ inh 13.4 (no result: CASP6 VEID inh) | IN multimer act inactive | TRFRET interf inactive | LEDGF integ conf 25.4
CCOC(=O)CCCCC(=O)c1[nH]c(=O)[nH]c1C[n+]1ccc(C)cc1	none
COc1cc(CNc2ncnc3c2ncn3[C@H]2CN(Cc3cccc(C(F)(F)F)c3)C[C@@H](COC(C)=O)O2)cc(OC)c1OC	LEDGF integ inh 38 | IN multimer act inactive | TRFRET interf inactive | LEDGF integ conf inactive
O=C(NC1CCCCC1)N1CC(=O)N2[C@H](CO)[C@H](c3ccc(/C=C/c4ccccc4)cc3)[C@@H]2C1	none (no result: NSD2 HMT inh, LEDGF integ inh, MBD2 inh, UHRF1 MBD2 ctr, TDP2 inh)
C[C@@H]1CN([C@H](C)CO)C(=O)Cc2cc(NC(=O)CCCCCC(=O)Nc3ccccc3N)ccc2O[C@H]1CN(C)S(C)(=O)=O	none (no result: NSD2 HMT inh, LEDGF integ inh, MBD2 inh, UHRF1 MBD2 ctr, TDP2 inh)
COc1ccc(Br)cc1CNC(=O)C1CCN(c2nnc(N3CCCC3=O)s2)CC1	none
O=C(CSc1nnc(COc2ccccc2)n1Cc1ccco1)NCc1ccco1	LEDGF integ inh 28 (no result: CASP6 VEID inh) | IN multimer act inactive | TRFRET interf inactive | LEDGF integ conf 19
COCC1CN(CCc2ccc(F)cc2)S(=O)(=O)c2c(F)cccc2O1 (stereo not drawn)	LEDGF integ inh 18 (no result: NSD2 HMT inh) | IN multimer act inactive | TRFRET interf inactive | LEDGF integ conf inactive
CN1C2CCC1/C(=C/c1cccn1C)C(=O)/C2=C\c1cccn1C	LEDGF integ inh 14 | IN multimer act inactive | TRFRET interf inactive | LEDGF integ conf inactive
CC(C)N1C(=O)S/C(=C\c2ccc(-c3ccc(Cl)c(C(=O)O)c3)o2)C1=O	LEDGF integ inh 37, UHRF1 MBD2 ctr 37 | IN multimer act inactive | TRFRET interf inactive | LEDGF integ conf inactive
Cc1cccc(-c2ccc3[nH]c4c(c3c2)CCN2C[C@@H]([C@H](C)OC(=O)Nc3ccccc3C)[C@@H](N(C)C(=O)Nc3ccccc3C)C[C@@H]42)c1	LEDGF integ inh 56 (no result: NSD2 HMT inh) | IN multimer act inactive | TRFRET interf inactive | LEDGF integ conf inactive
Cc1ccc(-n2nc3c(c2NC(=O)c2ccc(Br)o2)CSC3)c(C)c1	LEDGF integ inh 15 (no result: NSD2 HMT inh, CASP6 VEID inh) | IN multimer act inactive | TRFRET interf inactive | LEDGF integ conf 49
CC(=O)Nc1cc2c(cc1[N+](=O)[O-])-c1ccccc1C2=NO	LEDGF integ inh 14.8 | IN multimer act inactive | TRFRET interf inactive | LEDGF integ conf inactive
Cc1ccnc(N/N=C/c2ccco2)n1	none (no result: CASP6 VEID inh)
CN1C[C@@H]2[C@H](c3ccccc31)[C@@H](CO)N2C(=O)Nc1ccccc1Cl	none (no result: NSD2 HMT inh, LEDGF integ inh, MBD2 inh, UHRF1 MBD2 ctr, TDP2 inh)
Cc1ccnc(NC(=S)NC(=O)/C=C/c2ccco2)c1	LEDGF integ inh 16 (no result: CASP6 VEID inh) | IN multimer act inactive | TRFRET interf inactive | LEDGF integ conf inactive
C[C@H](CO)N1C[C@H](C)[C@H](CN(C)C(=O)C2CCCCC2)Oc2ncc(C#CC3CCCCC3)cc2C1=O	none (no result: NSD2 HMT inh, LEDGF integ inh, MBD2 inh, UHRF1 MBD2 ctr, TDP2 inh)
COC(=O)COc1ccc(C(c2c(C)[nH][nH]c2=O)c2c(C)[nH][nH]c2=O)cc1	none
CO[C@H]1CN(C)C(=O)c2ccc(NC(=O)NC(C)C)cc2OC[C@@H](C)N(Cc2ccccn2)C[C@@H]1C	none (no result: NSD2 HMT inh, LEDGF integ inh, MBD2 inh, UHRF1 MBD2 ctr, TDP2 inh)
CN(C)CC(=O)N[C@H]1CC[C@H](CCn2cc(C3CCCC3)nn2)O[C@H]1CO	none (no result: NSD2 HMT inh, LEDGF integ inh, MBD2 inh, UHRF1 MBD2 ctr, TDP2 inh)
Oc1ccc(/C=N/N(c2ccccc2)c2ccccc2)c(O)c1O	LEDGF integ inh 26 | IN multimer act inactive | TRFRET interf inactive | LEDGF integ conf 16
CCOC(=O)CCCCC(=O)c1[nH]c(=O)[nH]c1CSc1nc(C)cc(C)n1	LEDGF integ inh 26 (no result: NSD2 HMT inh, CASP6 VEID inh) | IN multimer act inactive | TRFRET interf inactive | LEDGF integ conf 19
Cc1cc2nc3ccc(N(C)C)cc3nc2cc1N	LEDGF integ inh 30.7 | IN multimer act 15.0 | TRFRET interf inactive | LEDGF integ conf 72.5
CC1=C(C(=O)Nc2ccccc2)C(c2ccc(C)o2)n2c(s/c(=C\c3ccco3)c2=O)=N1 (stereo not drawn)	LEDGF integ inh 29 (no result: CASP6 VEID inh) | IN multimer act inactive | TRFRET interf inactive | LEDGF integ conf inactive
CNC[C@@H]1Oc2c(NC(=O)c3cc(C)nn3C)cccc2C(=O)N([C@H](C)CO)C[C@@H]1C	none (no result: NSD2 HMT inh, LEDGF integ inh, MBD2 inh, UHRF1 MBD2 ctr, TDP2 inh)
COc1ccc(/C=C2\CCc3c2nc2ccccc2c3C(=O)O)cc1OC	LEDGF integ inh 15 | IN multimer act inactive | TRFRET interf inactive | LEDGF integ conf 22
COc1ccc(C(=O)N2C[C@H]3[C@@H](c4ccccc42)[C@@H](CO)N3Cc2ccc3c(c2)OCO3)cc1	none (no result: NSD2 HMT inh, LEDGF integ inh, MBD2 inh, UHRF1 MBD2 ctr, TDP2 inh)
C[C@](N)(Cc1ccc(O)c(O)c1)C(=O)O	LEDGF integ inh 60, UHRF1 MBD2 ctr 40, CASP6 VEID inh 87 (no result: NSD2 HMT inh) | IN multimer act inactive | TRFRET interf inactive | LEDGF integ conf inactive
CCOC(=O)CNS(=O)(=O)c1ccc(S(=O)(=O)N2CCCC2)cc1	none
CNC[C@H]1Oc2ccc(NC(=O)NC(C)C)cc2CC(=O)N([C@@H](C)CO)C[C@H]1C	none (no result: NSD2 HMT inh, LEDGF integ inh, MBD2 inh, UHRF1 MBD2 ctr, TDP2 inh)
Cc1oc(C)c2c(=O)ccc3c(c12)OC(N)=C(C#N)C3c1ccccc1 (stereo not drawn)	LEDGF integ inh 15 (no result: CASP6 VEID inh) | IN multimer act inactive | TRFRET interf inactive | LEDGF integ conf inactive
O=C(Nc1cccc(S(=O)(=O)N2CCCC2)c1)c1ccc2ccccc2n1	none
CCOc1ccccc1C(=O)Oc1ccc2ccc(O)cc2c1	none (no result: LEDGF integ inh, MBD2 inh, UHRF1 MBD2 ctr, CASP6 VEID inh, TDP2 inh)
Cc1oc(-c2ccccc2F)nc1CS(=O)(=O)CC(=O)NCCCc1ccccc1	none (no result: NSD2 HMT inh)
N#Cc1ccc(C(=O)N(Cc2ccccc2)c2ccccc2)cc1	LEDGF integ inh 14 | IN multimer act inactive | TRFRET interf inactive | LEDGF integ conf inactive
O=C(NCc1ccc(Cl)cc1)c1ccc(Br)o1	LEDGF integ inh 56 (no result: NSD2 HMT inh) | IN multimer act inactive | TRFRET interf inactive | LEDGF integ conf inactive

Source: PubChem (several laboratories)
